In general, inhibition refers to the relative decrease from the control value, in per cent. A word on the Inhibition: it is the percentage by which the read-out fell short of the control. In general, inhibition in vivo refers to the share of the control response that was lost under treatment.

The target of test [1] is T1, Polyunsaturated fatty acid 5-lipoxygenase (Rattus norvegicus) (UniProt P12527).
T1 sequence (whole entry): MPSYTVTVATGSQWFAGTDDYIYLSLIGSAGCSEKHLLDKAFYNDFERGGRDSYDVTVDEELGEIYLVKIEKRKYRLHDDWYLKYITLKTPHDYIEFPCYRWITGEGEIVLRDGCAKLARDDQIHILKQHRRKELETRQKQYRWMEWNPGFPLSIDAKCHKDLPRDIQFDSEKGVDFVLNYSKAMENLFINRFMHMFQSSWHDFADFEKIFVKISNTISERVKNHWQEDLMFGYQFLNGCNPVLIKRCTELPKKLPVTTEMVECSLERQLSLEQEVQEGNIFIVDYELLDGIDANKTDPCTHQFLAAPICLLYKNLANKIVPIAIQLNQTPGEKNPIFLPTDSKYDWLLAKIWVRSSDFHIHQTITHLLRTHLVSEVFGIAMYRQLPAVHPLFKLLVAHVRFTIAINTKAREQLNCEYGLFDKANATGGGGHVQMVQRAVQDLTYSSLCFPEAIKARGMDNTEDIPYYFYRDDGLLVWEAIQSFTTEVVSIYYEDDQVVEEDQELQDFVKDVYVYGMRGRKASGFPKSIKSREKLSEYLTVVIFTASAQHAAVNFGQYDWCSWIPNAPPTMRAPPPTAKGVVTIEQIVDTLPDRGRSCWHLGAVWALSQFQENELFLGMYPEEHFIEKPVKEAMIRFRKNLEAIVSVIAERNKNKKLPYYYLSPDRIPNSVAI
In words: In vitro inhibitory activity against Lipoxygenase in rat neutrophils at a dose of 50 uM. An outline of the steps: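 Neutrophils come from the 4 h pleural exudate of male Wistar-Lewis rats given iv BSA plus intrapleural rabbit anti-BSA IgG. Cells are washed, red cells lysed with NH4Cl, and resuspended at about 5×10^6 cells/0.1 mL in Tris pH 7.4 with NaCl and 1 mM CaCl2. Cells are preincubated with compound 4 min at room temperature.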

Test [2] has as its target Cyclooxygenase (Rattus norvegicus) (UniProt P35355+Q63921). The test is described as follows: In vitro inhibitory activity against Prostaglandin G/H synthase in rat neutrophils at a dose of 50 uM.
The species named for test [3] is Rattus norvegicus. In words: Antiinflammatory activity by immune response to collagen II antigen in rats antibody titer was determined by passive hemagglutinination. In kind it is functional. In short, it runs like this:
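In rats with bovine type II collagen/incomplete Freund's adjuvant arthritis, the antibody response to collagen II was titred by passive hemagglutination. The delayed-type hypersensitivity component, ear thickness 24 h after intrapinna antigen, was read at day 21.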

The test system of test [4] is Rattus norvegicus. In words: Antiinflammatory activity against collagen II arthritis in rats, activity % inhibition in noninjected paw edema. The format is functional. Details: concentration or dose not given beside the values. In short, it runs like this:
(§1)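 Rats immunised with bovine articular-cartilage type II collagen (dissolved in 0.01 M AcOH for 24 h at 4 °C, dialysed against saline) mixed in equal volume with incomplete Freund's adjuvant. Paws were examined weekly for 7 weeks. An animal counted as arthritic at Δ paw volume ≥8.0 (injected paw) or ≥4.0 (noninjected paw). Bone lesions were scored on lateral-projection foot radiographs. 16 rats/group.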

Test [5] concerns Rattus norvegicus. In words: Tested in vivo for antiinflammatory activity against chronic adjuvant arthritic rat by prophylactic inhibition 2 degree paw after peroral administration of 9 mg/kg of dose. The format is functional. The following applies: route oral. In short, it runs like this:
(§2)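 Prophylactic regimen, rats. Adjuvant is heat-killed Mycobacterium tuberculosis ground to a fine powder in paraffin oil (6 mg/mL); 0.1 mL is injected into the left hind paw. Oral drug is given 1 h before adjuvant challenge, then for 21 consecutive days; controls receive methyl cellulose. Left (1°) and right (2°) hind paw volumes are measured by plethysmograph.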

Test [6] concerns Rattus norvegicus. The test is described as follows: Tested in vivo for antiinflammatory activity against chronic adjuvant arthritic rat by prophylactic inhibition 1 degree paw after peroral administration of 9 mg/kg of dose. In kind it is functional. The conditions noted are these: route oral. An outline of the steps: as §2
Test [7] concerns Rattus norvegicus. In words: In vivo antiinflammatory activity against rats by RPAR(reverse passive Arthus reaction) synovitis method. In kind it is functional. Details: concentration or dose not given beside the values. An outline of the steps: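 Lewis rats, oral drug or placebo 1 h before iv BSA (2.28 mg in saline), then intraarticular rabbit anti-BSA (0.54 mg) into one knee and saline into the other, under light anesthesia. Second oral dose at 3 h; the total of both doses is the calculated dose. About 17 h after induction, subpatellar tissue with synovium is excised and weighed. Response is antibody-minus-saline knee weight, tested by analysis of variance.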

In test [8] the test system is Rattus norvegicus. In words: Compound was tested in vivo against chronic adjuvant arthritic rat by prophylactic inhibition 2 degree paw. Relative potency with respect to (8-Benzyl-5-hydroxy-1,3-dimethyl-6-propyl-1H,8H-1,3,4b,8,9-pentaaza-fluorene-2,4,7-trione). In kind it is functional.
The species named for test [9] is Rattus norvegicus. The test is described as follows: Antiinflammatory activity on the development of collagen II arthritis in rats, measured based on animals positive for arthritis by the presence of bone lesions. The format is functional. An outline of the steps:
as §1

The subject of test [10] is Rattus norvegicus. In words: Antiinflammatory activity on the development of collagen II arthritis in rats, measured based on animals positive for arthritis by the presence of paw edema. In kind it is functional. In short, it runs like this:
as §1

“And” between values parts separate entries of the source, which are not always exact repeats. Equal values may be shown once.

Take `CCCc1c(O)n(Cc2ccc(F)cc2)c2nc3c(c(=O)n(C)c(=O)n3C)n2c1=O`: the inhibition in test [1] was 0% and 8%; in [2] it was 36%. This compound returned an Antibody titer in the test listed under Rattus norvegicus [3] of 6.6. The Inhibition turned out to be 54.9% in the test on Rattus norvegicus [4] and 53% with Rattus norvegicus [7]. For the same compound, the inhibition in vivo at 9 mg/kg in the test on Rattus norvegicus [5] worked out at 49%; with Rattus norvegicus [6], 42%. Besides, in the test on Rattus norvegicus [8], the Relative potency worked out at 1.2. Further, the Positive in the test listed under Rattus norvegicus [9] was 18.8%; in the test with Rattus norvegicus [10], 31.3%.

Turning to `CC(C)=CCc1c(O)n(Cc2ccc(F)cc2)c2nc3c(c(=O)n(C)c(=O)n3C)n2c1=O`, the inhibition in test [1] was 21% and 22%; in [2], 93%. The compound also had an Antibody titer in the test filed under Rattus norvegicus [3] of 8.4. Also, the Inhibition in the test on Rattus norvegicus [4] stood at 80.6%; with Rattus norvegicus [7], 29%. Moreover, the inhibition in vivo at 9 mg/kg was 35% in the test with Rattus norvegicus [5] and 22% in the test on Rattus norvegicus [6]. Also, the Relative potency in the test on Rattus norvegicus [8] is 4.8. For the same compound, the Positive in the test listed under Rattus norvegicus [9] is recorded as 14.3%; in the test with Rattus norvegicus [10], 21.4%.

For `CC(C)=CCc1c(O)n(Cc2ccccc2)c2nc3c(c(=O)n(C)c(=O)n3C)n2c1=O`, the inhibition is 17% and 22% in test [1]; 92% in [2]. For the same compound, the Antibody titer in the test filed under Rattus norvegicus [3] amounted to 10.9. Also, the Inhibition was found to be 10.1% in the test on Rattus norvegicus [4] and 26% in the test with Rattus norvegicus [7]. The inhibition in vivo at 9 mg/kg in the test with Rattus norvegicus [5] came to 76%; in the test with Rattus norvegicus [6], 30%. Further, the Relative potency in the test with Rattus norvegicus [8] was 3.1 and 4.3. For the same compound, the figures for the Positive in the test listed under Rattus norvegicus [9] and in the test on Rattus norvegicus [10] were 40% and 46.7%, respectively.
